Measured values as given in ChEMBL document CHEMBL3872252, “New bithiazolyl hydrazones: Novel synthesis, characterization and antitubercular evaluation” (Bioorg Med Chem Lett, 2017).
≈ marks a conversion by molar mass, not a printed value.

How the values were obtained:
[1] = Selectivity index, ratio of GI50 for human HCT116 cells to MIC90 for Mycobacterium tuberculosis H37Ra ATCC 25177 active stage; type: toxicity, cell-based, HCT-116; conditions: read-out: Selectivity Index
Procedure, shortened: (§1)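 Cytotoxicity was measured on human MCF-7, HCT116 and THP-1 cells by MTT assay, with paclitaxel as reference. GI50 is the concentration inhibiting 50% of cell growth. The selectivity index is GI50 for the given cell line divided by MIC90 for the given mycobacterial strain and stage.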

Bacillus subtilis [2] = experiment: Growth inhibition of Bacillus subtilis at 3 ug/ml; type: functional; conditions: read-out: GI
Procedure, shortened: (§2)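 Screened against Gram-negative E. coli and P. aeruginosa and Gram-positive S. aureus and B. subtilis. Compound was tested at 3 µg/ml, and the read-out is percent growth inhibition.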

[3] = Antitubercular activity against Mycobacterium bovis BCG ATCC 35743 dormant stage measured on day 12 by nitrate reductase based two-fold dilution assay; type: functional, Mycobacterium bovis BCG str. ATCC 35743; conditions: Mycobacterium tuberculosis variant bovis BCG, ATCC 35743, 288 h
[4] = Antitubercular activity against Mycobacterium tuberculosis H37Ra ATCC 25177 dormant stage infected in human THP1 cells measured on day 12 by nitrate reductase assay; type: functional, THP-1; conditions: ATCC 25177, 288 h
[5] = Selectivity index, ratio of GI50 for human THP1 cells to MIC90 for Mycobacterium tuberculosis H37Ra ATCC 25177 active stage; type: toxicity, cell-based, THP-1; conditions: read-out: Selectivity Index; procedure, shortened: as §1
Staphylococcus aureus [6] = experiment: Growth inhibition of Staphylococcus aureus at 30 ug/ml; type: functional; conditions: read-out: GI
Escherichia coli [7] = experiment: Growth inhibition of Escherichia coli at 10 ug/ml; type: functional; conditions: read-out: GI
Pseudomonas aeruginosa [8] = experiment: Growth inhibition of Pseudomonas aeruginosa at 3 ug/ml; type: functional; conditions: read-out: GI; procedure, shortened: as §2
Bacillus subtilis [9] = experiment: Growth inhibition of Bacillus subtilis at 30 ug/ml; type: functional; conditions: read-out: GI
Bacillus subtilis [10] = experiment: Growth inhibition of Bacillus subtilis at 10 ug/ml; type: functional; conditions: read-out: GI
Pseudomonas aeruginosa [11] = experiment: Growth inhibition of Pseudomonas aeruginosa at 30 ug/ml; type: functional; conditions: read-out: GI
[12] = Cytotoxicity against human THP1 cells by MTT assay; type: toxicity, cell-based, THP-1; conditions: for GI50: THP1 cells; for GI90: thp-1
Staphylococcus aureus [13] = experiment: Growth inhibition of Staphylococcus aureus at 3 ug/ml; type: functional; conditions: read-out: GI; procedure, shortened: as §2
[14] = Selectivity index, ratio of GI50 for human MCF7 cells to MIC90 for Mycobacterium tuberculosis H37Ra ATCC 25177 dormant stage; type: toxicity, cell-based; conditions: read-out: Selectivity Index
Procedure, shortened: (§3)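 Cytotoxicity was measured on human MCF-7, HCT116 and THP-1 cells by MTT assay, with paclitaxel as reference. The selectivity index is GI50 for the given cell line divided by MIC90 for the given mycobacterial strain and stage.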

Escherichia coli [15] = experiment: Growth inhibition of Escherichia coli at 30 ug/ml; type: functional; conditions: read-out: GI
Escherichia coli [16] = experiment: Growth inhibition of Escherichia coli at 3 ug/ml; type: functional; conditions: read-out: GI; procedure, shortened: as §2
[17] = Selectivity index, ratio of GI50 for human THP1 cells to MIC90 for Mycobacterium bovis BCG ATCC 35743 active stage; type: toxicity, cell-based, THP-1; conditions: read-out: Selectivity Index; procedure, shortened: as §1
[18] = Antitubercular activity against Mycobacterium tuberculosis H37Ra ATCC 25177 dormant stage measured on day 12 by XTT reduction menadione based two-fold dilution assay; type: functional; conditions: ATCC 25177, 288 h
Procedure, shortened: (§4)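 M. tuberculosis H37Ra ATCC 25177 was exposed to 0.7–100 μg/mL in two-fold steps (0.7, 1.5, 3.1 … 100). Active stage was read after 8 days and dormant stage after 12 days of incubation. Inhibition was read by XTT reduction menadione assay (XRMA), absorbance 470 nm. MIC90 is the concentration giving ≥90% inhibition (µg/mL).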

[19] = Antitubercular activity against Mycobacterium tuberculosis H37Ra ATCC 25177 active stage measured on day 8 by XTT reduction menadione based two-fold dilution assay; type: functional; conditions: ATCC 25177, 192 h; procedure, shortened: as §4
[20] = Cytotoxicity against human HCT116 cells by MTT assay; type: toxicity, cell-based, HCT-116; conditions: for GI50: HCT116 cells; for GI90: hct-116
[21] = Selectivity index, ratio of GI50 for human HCT116 cells to MIC90 for Mycobacterium bovis BCG ATCC 35743 dormant stage; type: toxicity, cell-based, HCT-116; conditions: read-out: Selectivity Index; procedure, shortened: as §3
[22] = Selectivity index, ratio of GI50 for human MCF7 cells to MIC90 for Mycobacterium bovis BCG ATCC 35743 dormant stage; type: toxicity, cell-based; conditions: read-out: Selectivity Index; procedure, shortened: as §3
[23] = Antitubercular activity against Mycobacterium tuberculosis H37Ra ATCC 25177 active stage infected in human THP1 cells measured on day 8 by nitrate reductase assay; type: functional, THP-1; conditions: ATCC 25177, 192 h
[24] = Cytotoxicity against human MCF7 cells by MTT assay; type: toxicity, cell-based; conditions: for GI50: MCF7 cells; for GI90: mcf7
Pseudomonas aeruginosa [25] = experiment: Growth inhibition of Pseudomonas aeruginosa at 10 ug/ml; type: functional; conditions: read-out: GI
[26] = Selectivity index, ratio of GI50 for human HCT116 cells to MIC90 for Mycobacterium bovis BCG ATCC 35743 active stage; type: toxicity, cell-based, HCT-116; conditions: read-out: Selectivity Index; procedure, shortened: as §1
[27] = Antitubercular activity against Mycobacterium bovis BCG ATCC 35743 active stage measured on day 8 by nitrate reductase based two-fold dilution assay; type: functional, Mycobacterium bovis BCG str. ATCC 35743; conditions: Mycobacterium tuberculosis variant bovis BCG, ATCC 35743, 192 h
[28] = Selectivity index, ratio of GI50 for human MCF7 cells to MIC90 for Mycobacterium tuberculosis H37Ra ATCC 25177 active stage; type: toxicity, cell-based; conditions: read-out: Selectivity Index; procedure, shortened: as §1
Staphylococcus aureus [29] = experiment: Growth inhibition of Staphylococcus aureus at 10 ug/ml; type: functional; conditions: read-out: GI
[30] = Selectivity index, ratio of GI50 for human THP1 cells to MIC90 for Mycobacterium tuberculosis H37Ra ATCC 25177 dormant stage; type: toxicity, cell-based, THP-1; conditions: read-out: Selectivity Index; procedure, shortened: as §3
[31] = Selectivity index, ratio of GI50 for human MCF7 cells to MIC90 for Mycobacterium bovis BCG ATCC 35743 active stage; type: toxicity, cell-based; conditions: read-out: Selectivity Index; procedure, shortened: as §1
[32] = Selectivity index, ratio of GI50 for human THP1 cells to MIC90 for Mycobacterium bovis BCG ATCC 35743 dormant stage; type: toxicity, cell-based, THP-1; conditions: read-out: Selectivity Index; procedure, shortened: as §3
[33] = Selectivity index, ratio of GI50 for human HCT116 cells to MIC90 for Mycobacterium tuberculosis H37Ra ATCC 25177 dormant stage; type: toxicity, cell-based, HCT-116; conditions: read-out: Selectivity Index; procedure, shortened: as §3

Row | Structure (SMILES) | selectivity ratio [1] | inhibition of growth at 3 µg/mL (Bacillus subtilis [2]) | IC50 [3] | MIC90 [3] | MIC90 [4] | selectivity ratio [5] | inhibition of growth at 30 µg/mL (Staphylococcus aureus [6]) | inhibition of growth at 10 µg/mL (Escherichia coli [7]) | inhibition of growth at 3 µg/mL (Pseudomonas aeruginosa [8]) | inhibition of growth at 30 µg/mL (Bacillus subtilis [9]) | inhibition of growth at 10 µg/mL (Bacillus subtilis [10]) | inhibition of growth at 30 µg/mL (Pseudomonas aeruginosa [11]) | GI50 [12] | GI90 [12] | inhibition of growth at 3 µg/mL (Staphylococcus aureus [13]) | selectivity ratio [14] | inhibition of growth at 30 µg/mL (Escherichia coli [15]) | inhibition of growth at 3 µg/mL (Escherichia coli [16]) | selectivity ratio [17] | IC50 [18] | also measured
1 | C/C(=N\Nc1nc(-c2ccc(Br)cc2)cs1)c1sc(C)nc1C | 2 | 25.9% | 2.51 µg/mL (≈ 6.16 µM) | 10.6 µg/mL (≈ 26 µM) | 48.8 µg/mL (≈ 120 µM) | 2 | 81% | 70.7% | 30.5% | 79.5% | 66.4% | 82.1% | > 100 µg/mL | > 100 µg/mL | 31.2% | 2 | 82% | 35.8% | 9 | 0.66 µg/mL (≈ 1.62 µM) | MIC90 [18]: 43.7 µg/mL (≈ 107 µM); IC50 [19]: 0.15 µg/mL (≈ 0.368 µM); MIC90 [19]: 44.1 µg/mL (≈ 108 µM); GI50 [20]: > 100 µg/mL; GI90 [20]: > 100 µg/mL; selectivity ratio [21]: 9; selectivity ratio [22]: 9; MIC90 [23]: 47.9 µg/mL (≈ 118 µM); GI50 [24]: > 100 µg/mL; GI90 [24]: > 100 µg/mL; inhibition of growth at 10 µg/mL (Pseudomonas aeruginosa [25]): 69.5%; selectivity ratio [26]: 9; IC50 [27]: 1.6 µg/mL (≈ 3.93 µM); MIC90 [27]: 11.4 µg/mL (≈ 28 µM); selectivity ratio [28]: 2; inhibition of growth at 10 µg/mL (Staphylococcus aureus [29]): 68.8%; selectivity ratio [30]: 2; selectivity ratio [31]: 9; selectivity ratio [32]: 9; selectivity ratio [33]: 2
2 | C/C(=N\Nc1nc(-c2ccc(Cl)cc2)cs1)c1sc(C)nc1C | 3 | 47.1% | 3.06 µg/mL (≈ 8.43 µM) | 17 µg/mL (≈ 46.7 µM) | > 100 µg/mL | 3 | 66.3% | 63.9% | 50.9% | 63.8% | 58.9% | 66.9% | > 100 µg/mL | > 100 µg/mL | 50.9% | 1 | 68.4% | 54% | 6 | 9.02 µg/mL (≈ 24.9 µM) | MIC90 [18]: > 100 µg/mL; IC50 [19]: 11.9 µg/mL (≈ 32.8 µM); MIC90 [19]: > 100 µg/mL; GI50 [20]: > 100 µg/mL; GI90 [20]: > 100 µg/mL; selectivity ratio [21]: 6; selectivity ratio [22]: 6; MIC90 [23]: > 100 µg/mL; GI50 [24]: > 100 µg/mL; GI90 [24]: > 100 µg/mL; inhibition of growth at 10 µg/mL (Pseudomonas aeruginosa [25]): 61.6%; selectivity ratio [26]: 6; IC50 [27]: 1.95 µg/mL (≈ 5.37 µM); MIC90 [27]: 16.1 µg/mL (≈ 44.2 µM); selectivity ratio [28]: 3; inhibition of growth at 10 µg/mL (Staphylococcus aureus [29]): 61.7%; selectivity ratio [30]: 1; selectivity ratio [31]: 6; selectivity ratio [32]: 6; selectivity ratio [33]: 1
